MrgX1 allo act – positive allosteric modulators of MrgX1, primary screen, HEK293 cells, Fluo-4 calcium flux | Mas-related G-protein coupled receptor member X1 (Homo sapiens), Q96LB2 | FDSS; active compounds read high | B-score at 10 µM | 310,000 compounds, 0.63% hits;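 active means plate-corrected calcium response at least 3 library SD above typical, normal starting fluorescence, not activating the receptor alone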;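 further: compound read alongside a low EC10 to EC30 dose of BAM8-22 agonist; peak minus trough fluorescence over baseline measured at the second addition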
Target sequence (Q96LB2 whole entry, looked up): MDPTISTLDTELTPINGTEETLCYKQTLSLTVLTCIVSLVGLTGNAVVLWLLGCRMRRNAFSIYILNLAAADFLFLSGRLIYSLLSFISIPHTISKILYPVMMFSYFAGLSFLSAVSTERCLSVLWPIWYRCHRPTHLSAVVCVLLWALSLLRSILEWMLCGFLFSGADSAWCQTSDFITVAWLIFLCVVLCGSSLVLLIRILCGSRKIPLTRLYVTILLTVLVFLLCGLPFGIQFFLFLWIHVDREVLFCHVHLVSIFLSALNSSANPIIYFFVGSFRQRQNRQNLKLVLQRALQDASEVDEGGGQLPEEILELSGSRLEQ
MrgX1 antag – antagonists of human MrgX1 receptor, primary screen, HEK293 cells, Fluo-4 calcium flux; Mas-related G-protein coupled receptor member X1 (Homo sapiens), Q96LB2; BAM8-22 antagonism; active compounds read low; B-score at 10 µM; 310,000 compounds, 1.3% hits; AID 588676, 2011;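 active means calcium-response B-score plate-corrected more than 3 library SD below zero, starting fluorescence within 5 deviations, no agonist response on first addition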;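 further: peak minus trough fluorescence over baseline after final BAM8-22 challenge near maximal dose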
MrgX1 agonist – agonists of human MrgX1 receptor, primary screen, HEK293 cells, Fluo-4 calcium flux; Fluo-4 calcium fluorescence, agonist mode; active compounds read high; B-score at 10 µM; AID 588627, 2011; 310,000 compounds, 0.44% hits;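 active means calcium response B-score plate-corrected fluorescence ratio at least 3 library SD, with starting fluorescence B-score inside 5 SD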
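Material: MrgX1-expressing HEK293 cells; input: 15,000 cells per well; doses: test compound given as first of three sequential additions; schedule: overnight plating before 1 h dye loading; technique: Fluo-4 NW calcium-flux fluorescence, kinetic read; evaluation: baseline-normalised fluorescence change ratio, B-scored; control set: plate-wise positive and negative controls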
RGS4 inh – RGS4 inhibitors, primary screen, cell-based, HEK293 M3R inducible RGS4, calcium flux | Regulator of G-protein signaling 4 (Homo sapiens), P49798 | Fluo-4 calcium flux; active compounds read high; triggered by carbachol at its EC20 | B-score at 10 µM | 310,000 compounds, 0.45% hits | AID 463165, 2010;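 active means B-score, a plate-corrected calcium signal, over three deviations above library mean, with baseline fluorescence within five deviations of library mean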;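 further: RGS4 expression induced by doxycycline in cells with stable M3 receptor; B-score is computed from the integrated fluorescence ratio over baseline after carbachol; higher B-score means a larger calcium signal and so more RGS4 inhibition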
Target sequence (P49798 whole entry, looked up): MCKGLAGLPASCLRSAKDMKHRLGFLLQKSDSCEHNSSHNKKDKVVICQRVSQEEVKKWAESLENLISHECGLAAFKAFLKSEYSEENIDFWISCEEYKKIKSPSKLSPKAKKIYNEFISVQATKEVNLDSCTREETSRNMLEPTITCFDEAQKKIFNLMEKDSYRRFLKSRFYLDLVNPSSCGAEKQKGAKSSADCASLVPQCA
RGS4 pot – RGS4 potentiators or activators, primary screen, cell-based, HEK293 M3R inducible RGS4, calcium flux. carbachol calcium flux Fluo4; active compounds read low. B-score at 10 µM. 310,000 compounds, 0.92% hits;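 active means B-score of the integrated calcium signal more than 4 SD below the library mean, with starting fluorescence not abnormally high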;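 further: negative B-score means reduced calcium response which marks RGS4 activation or potentiation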
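System – HEK293 FlpIn-TREx cells, stable M3R, doxycycline-inducible RGS4 · Reagent – ECmax carbachol challenge · Times – compound preincubation 20 min at room temperature before agonist · Technique – Fluo4 fluorescence kinetic imaging of calcium · Measure – B score of integrated Fluo4 ratio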
MrgX1 antag conf – MrgX1 receptor antagonists, duplicate retest, confirmation, HEK293 cells, Fluo-4 calcium flux | BAM8-22 calcium flux; active compounds read low | shares compounds with MrgX1 antag | AID 602420, 2012 | remaining BAM8-22 calcium response % of control (active compounds read low), % at 10 µM | 2,300 compounds, 19% hits;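 active means remaining agonist calcium response no higher than 100% minus 3 SD of agonist-only control wells, with starting fluorescence near control levels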;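 further: agonist BAM8-22 given at a near maximal EC90 to ECmax level; peak minus minimum fluorescence divided by baseline after agonist addition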
HEK293 Ca flux – nonspecific calcium signal in parental HEK293, confirmation, counter-screen for MrgX1 antagonist project, parental HEK293 cells, Fluo-4 calcium flux; Fluo-4 calcium fluorescence, FDSS; shares compounds with MrgX1 antag; AID 624111, 2012; 4,000 compounds, 2% hits; fluorescence ratio F(max-min)/F0 at 10 µM;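 active means duplicate-averaged calcium fluorescence ratio at least three times the standard deviation of buffer wells, a nonspecific response in parental cells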
HEK293 Ca counter – calcium response in parental HEK293 cells, primary screen, counter-screen for MrgX1 allosteric activator project, cell-based, Fluo-4 calcium flux, duplicate; shares compounds with MrgX1 antag; Fluo-4 fluorescence ratio; active compounds read high; fluorescence ratio F(max-min)/F0 at 10 µM; 4,000 compounds, 0.4% hits;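 active means calcium fluorescence ratio, averaged over duplicates, at least 3 SD of the buffer-well ratio, meaning a nonspecific response in receptor-free cells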;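 further: untransfected parental HEK293 lacking MrgX1 used as counterscreen for MrgX1 allosteric activators; fluorescence change taken during the second addition on a kinetic imager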
HEK293 Ca cntr2 – calcium response in parental HEK293 cells, primary screen, counter-screen for MrgX1 agonist project, cell-based, Fluo-4 calcium flux, duplicate, agonist mode; fluorescence ratio F(max-min)/F0 at 10 µM; 4,000 compounds, 8.7% hits; shares compounds with MrgX1 antag; Fluo-4 calcium fluorescence (FDSS); active compounds read high;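 active means calcium fluorescence ratio at least three times the spread of buffer wells, meaning a non-specific response in parental cells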
Starred values were filed as active, the others as inactive; i = inactive; x = no result shown. This is a sample that favours compounds with a hit; in the whole collection about 3.5% have one here.

SMILES | MrgX1 allo act | MrgX1 antag | MrgX1 agonist | RGS4 inh | RGS4 pot | MrgX1 antag conf | HEK293 Ca flux | HEK293 Ca counter | HEK293 Ca cntr2
O=C(COc1ccccc1)OCC(=O)N1CCCc2ccccc21 | i | -6.1* | i | i | i | i | i | i | i
CN(C)CCOC(c1ccccc1)c1ccccc1 (tested in a mixture with another compound) | i | i | i | i | i | x | x | x | x
OCCC1CN(Cc2ccon2)CCN1Cc1ccc(F)c(F)c1 (centres undefined) | i | -8.5* | i | i | i | i | i | i | i
COc1ccc(CN=CC2=C(O)CNC2=O)cc1 | i | i | i | i | i | x | x | x | x
CC(OC(=O)c1ccncc1)C(=O)NC1CCCC1 (centres undefined) | i | -10* | i | i | i | i | i | i | i
Cc1ccc(OCC(=O)N2CCN(c3nnc(-c4ccc(C)cc4)c4ccccc34)CC2)cc1 | i | i | i | i | i | x | x | x | x
CC(C)c1cc2c(c(O)c1O)[C@@]13CCCC(C)(C)C1CC2OC3=O (some centres undefined) | i | -4.5* | i | i | i | 76%* | i | i | i
O=C(COC(=O)c1ccccc1N1C(=O)C2C3CCC(C3)C2C1=O)c1ccccc1 (centres undefined) | i | i | i | i | i | x | x | x | x
COc1ccc(CNc2oc(-c3cccc4ccccc34)nc2C#N)cc1 | i | i | i | i | i | x | x | x | x
NC1=NC(c2ccccc2Cl)n2c(nc3ccccc32)N1 (centres undefined) | i | -8.6* | i | i | i | i | i | i | i
COC(=O)C1CCN(S(C)(=O)=O)CC1 | i | -4.6* | i | i | i | i | i | i | i
Cn1c(O)c(N=NC(=O)Cn2ccc(C(F)(F)F)n2)c2ccccc21 | i | -6.3* | i | i | i | i | i | i | i
CCn1c(CCC(=O)O)nc2cc(S(=O)(=O)N(C)C)ccc21 | i | i | i | i | i | x | x | x | x
Cc1cc(C)c(NC(=O)Cc2ccc(-n3cccc3)cc2)c(C)c1 | i | -5.5* | i | i | i | i | i | i | i
CCOCCn1c(CC)nc2ccccc21 | i | i | i | i | i | x | x | x | x
O=C(NS(=O)(=O)c1ccc(Cl)cc1)c1ccccc1 | i | -4.9* | i | i | i | i | i | i | i
Oc1ccc(Nc2nc(NCC3CCCO3)c3ccccc3n2)cc1 (centres undefined) | x | x | x | i | i | x | x | x | x
COc1ccc(-c2csc(NC(=O)COc3ccc(N(C)S(=O)(=O)c4ccc(C)cc4)cc3)n2)cc1 | i | i | i | i | i | x | x | x | x
CC(C1CC2CCC1C2)n1c(-c2ccco2)n[nH]c1=S (centres undefined) | i | i | i | i | i | x | x | x | x
O=C(CNC(=O)OCc1ccccc1)Oc1ccc2ccc(=O)oc2c1 | i | i | i | i | i | x | x | x | x
Cc1nnc(Oc2ccccc2F)c2ccccc12 | i | -6* | i | i | i | 85%* | i | i | i
Cc1onc(-c2c(F)cccc2Cl)c1C(=O)Nc1nnc(C(F)(F)F)s1 | i | -5.1* | i | i | i | 85%* | i | i | i
COc1ccc(CCNC(=O)Cn2nnc(C(=O)Nc3ccc(Br)cc3)c2N)cc1OC | i | i | i | i | i | x | x | x | x
S=C(NCCNC(=S)Nc1ccccc1Cl)Nc1ccccc1Cl | i | -4.7* | i | i | i | 85%* | i | i | i
Cc1ccc2[nH]c(-c3cccc(F)c3)cc(=O)c2c1 | i | -4.6* | i | i | i | i | i | i | i
SMILES | MrgX1 allo act | MrgX1 antag | MrgX1 agonist | RGS4 inh | RGS4 pot | MrgX1 antag conf | HEK293 Ca flux | HEK293 Ca counter | HEK293 Ca cntr2
CCOc1ccc(OCCN2CCCCC2)cc1 | i | i | i | i | i | x | x | x | x
CCOc1cc(/C=C2\C(=O)N(c3ccc(C(N)=O)cc3)N=C2C)ccc1OC(=O)c1cccs1 | i | i | i | i | i | x | x | x | x
O=C(CSc1nc2ccccc2c(=O)n1-c1ccccc1)c1c[nH]c2ccccc12 | i | -6* | i | i | i | i | i | i | i
O=C(NCCc1ccncc1)Nc1cccc(Cl)c1 | i | -4.6* | i | i | i | i | i | i | i
CCOC(=O)C(NC(=O)c1ccccc1)(Nc1nnc(C)s1)C(F)(F)F (centres undefined) | i | -8.7* | i | i | i | i | i | i | i
Cn1cc(C2CC(c3ccccc3)=NN2C(=O)c2ccccc2)c2ccccc21 (centres undefined) | i | i | i | i | i | x | x | x | x
O=C1N=C(c2ccccc2)C(c2ccccc2)N1 (centres undefined) | i | -7.3* | i | i | i | i | i | i | i
Cc1ccc(S(=O)(=O)NC2c3cccc4cccc(c34)C2Sc2n[nH]c(N)n2)cc1 (centres undefined) | i | i | i | i | i | x | x | x | x
Cc1cccc(NC(=S)Nc2c(C)n(C)n(-c3ccccc3)c2=O)c1C | i | -18* | i | i | i | i | i | i | i

Source: PubChem (Johns Hopkins Ion Channel Center)
